# Assay results from ChEMBL document CHEMBL1123165, “A quantitative structure-activity relationship and molecular graphics analysis of hydrophobic effects in the interactions of inhibitors with alcohol dehydrogenase” (J Med Chem, 1986).
# How the values were obtained:
# [1] = Partition coefficient (logP); assay type: physicochemical; conditions: octanol/water
# [2] = target: Alcohol dehydrogenase (Equus caballus, UniProt P00327+P00328); experiment: Inhibitory activity against horse liver alcohol dehydrogenase (ADH)
# Procedure, shortened: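 Horse liver ADH crystalline suspension, pelleted (12000g, 3 min) to remove ethanol, redissolved in 0.1 M potassium phosphate pH 7.0, diluted 1:10; 0.004 unit per assay. Reaction started with 5 or 10 mM ethanol, NADH read at 340 nm.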
Structure (SMILES),logP [1],Log 1/Ki [2]
CCCCCc1cn[nH]c1,2.96,8.6
NC(=O)C(Br)Br,0.18,2.49
NC(=O)C(Cl)Cl,-0.03,2.19
NC(=O)C(F)F,-0.76,1.12
C=C(C)C(N)=O,-0.71,3.02
CCCCCCc1cn[nH]c1,3.46,8.88
NC(=O)C(Cl)(Cl)Cl,0.79,2.07
NC(=O)CCl,-0.59,2.12
CCC(CC)C(N)=O,0.53,3.41
CCCc1cn[nH]c1,1.96,7.65
CCCCCCc1ccc(CNC=O)cc1,,7.58
C/C=C(\C)C(N)=O,-0.21,3.15
C/C=C/C(N)=O,-0.51,2.89
NC(=O)CBr,,2.24
C=CC(N)=O [ACRYLAMIDE],-1.01,2.11
Cc1cn[nH]c1 [FOMEPIZOLE],0.96,6.85
NC(=O)CI [IODOACETAMIDE],0.15,2.72
CC(C)C(N)=O [ISOBUTYRAMIDE],-0.39,3.77
NC(=O)CF [MONOFLUOROACETAMIDE],-1.03,1.41
CC(C)(C)C(N)=O [PIVALAMIDE],0.15,2.46
c1cn[nH]c1 [PYRAZOLE],0.26,5.73
NC(=O)C(F)(F)F [TRIFLUOROACETAMIDE],-0.11,1.33

# More lines, now with the values ahead:
logP [1],Log 1/Ki [2],Structure (SMILES)
2.97,5.7,NC(=O)Cc1ccc(OCc2ccc(Br)cc2)cc1
2.11,5.7,NC(=O)Cc1ccc(OCc2ccccc2)cc1
,7.52,CCCCCOc1ccc(CNC=O)cc1
1.57,5.1,NC(=O)Cc1ccc(I)cc1
1.16,4.7,NC(=O)Cc1ccc(Cl)cc1
1.3,4.1,CC(C)Oc1ccc(CC(N)=O)cc1
0.83,4.1,CCOc1ccc(CC(N)=O)cc1
1.5,4.6,CCCOc1ccc(CC(N)=O)cc1
0.43,4.15,COc1ccc(CC(N)=O)cc1
2.38,5.22,CC(C)CCOc1ccc(CC(N)=O)cc1
,7.4,CCCCOc1ccc(CNC=O)cc1
0.59,4.19,NC(=O)Cc1ccc(F)cc1
2.04,5.15,CCCCOc1ccc(CC(N)=O)cc1
,7.82,O=CNCc1ccc(OCc2ccccc2)cc1
,5.75,O=CNCc1ccc(O)cc1
2.58,5.92,CCCCCOc1ccc(CC(N)=O)cc1
1.31,4.7,NC(=O)Cc1ccc(Br)cc1
3.42,6,NC(=O)Cc1ccc(OCC2CCCCC2)cc1
